{"data": "Measured values from different studies", "target": "Cyclin-dependent kinase-like 1 (CDKL1, Homo sapiens, UniProt Q00532)", "note": "Protocols differ between the studies behind these lines."}
{"Compound": "Nc1ncnc2occ(-c3ccc(NC(=O)Nc4cc(C(F)(F)F)ccc4F)cc3)c12", "read-out": "cell-free assay", "tested at": "20 µM", "endpoint": "remaining signal", "result": "0.55%"}
{"Compound": "CN1CC(Oc2cnc(C#N)cc2-c2ccn3nc(NC(=O)C4CC4)cc3c2)C1", "read-out": "enzyme activity", "action": "inhibitor", "tested at": "1 µM", "endpoint": "inhibition", "result": "5%"}
{"Compound": "NS(=O)(=O)c1cc(NC(=O)C2(c3ccccc3Cl)CC2)ccc1Oc1cccc(Cl)c1", "read-out": "binding", "technique": "competition with immobilised ligand", "tested at": "1 µM", "endpoint": "remaining binding", "result": "99%"}
{"Compound": "Cc1ccc(C(=O)Nc2ccc(CN3CCN(C)CC3)c(C(F)(F)F)c2)cc1C#Cc1cnc2cccnn12", "read-out": "enzyme activity", "tested at": "23.5 nM", "endpoint": "remaining activity", "result": "85%"}
{"Compound": "Cn1c2c(Cl)c(Cl)ccc2c2cc(N)[nH]c(=O)c21", "read-out": "thermal stability", "technique": "DSF", "tested at": "10 µM", "endpoint": "ΔTm", "result": "0.3 °C"}
{"Compound": "CO[C@@H](C)c1c(Nc2ccc([C@@H](N(C)C(=O)C3CCS(=O)(=O)CC3)C(F)(F)F)cc2)cnc2cc(Cl)nn12", "read-out": "cell-free assay", "technique": "competition with immobilised ligand", "tested at": "1 µM", "endpoint": "remaining binding", "result": "74%"}
{"Compound": "CCC1(CC)NC(=O)c2c(c3ccc(Cl)c(Cl)c3n2C)C1C#N (centres unmarked)", "read-out": "thermal stability", "technique": "DSF", "tested at": "10 µM", "endpoint": "ΔTm", "result": "0 °C"}
{"Compound": "COc1cc(Cl)c(C(=O)N[C@@H](CN[C@H]2CC[C@@H](N)CC2)Cc2ccc(C#N)cc2)cc1-c1ccc(CN[C@H](C)c2ccc(C)cc2)o1", "read-out": "enzyme activity", "action": "inhibitor", "tested at": "1 µM", "endpoint": "remaining activity", "result": "101%"}
